Bioassay records as filed in PubChem BioAssay.
TbMetRS inhib – T. brucei MetRS inhibitors, primary screen, biochemical, luminescence; inhibition, % at 11.9 µM; AID 624268, 2012; methionyl-tRNA synthetase (Trypanosoma brucei brucei); 360,000 tested, 0.4% active; purified T. brucei MetRS, ATP depletion, Kinase-Glo luminescence;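 active = inhibition above a per-plate cutoff of the control wells' mean inhibition plus 3 SD, cut at about 5.5% in these data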
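Test system – parasite MetRS enzyme · Reagent – substrates ATP, L-methionine and bulk Escherichia coli tRNA · Doses – 11.9 µM compound single dose, 0.9% DMSO · Times – 15 min enzyme-compound preincubation, 2 h reaction, 10 min detection, 25 °C · Signal – Kinase-Glo luminescence, ATP depletion format · Controls – DMSO-only wells as low control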
PLC-beta3 inh – human PLC-beta3 inhibitors, primary screen, biochemical, fluorescence; 370,000 tested, 0.18% active; Purified PLC-beta3, fluorogenic substrate; 1-phosphatidylinositol 4,5-bisphosphate phosphodiesterase beta-3 (Homo sapiens), Q01970; inhibition, % at 12.2 µM; AID 720704, 2013; in the data active = inhibition above about 11%
HGIII-sPLA2 inh – human group III sPLA2 inhibitors, primary screen, biochemical, QFRET, BODIPY PC-A2 liposome substrate. QFRET BODIPY PC-A2 liposome hydrolysis, fluorescence. inhibition, % at 12.2 µM. 370,000 tested, 0.56% active. AID 743126, 2013;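 active = inhibition above mean plus 3 SD of compounds lying within the high and low control bounds, cut at about 19% in these data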
PLCg1 inh – PLC-gamma1 enzyme inhibitors, primary screen, biochemical, fluorescence, purified enzyme. 1-phosphatidylinositol 4,5-bisphosphate phosphodiesterase gamma-1 (Homo sapiens), P19174. fluorogenic substrate. inhibition, % at 12.2 µM. 370,000 tested, 0.84% active. AID 720700, 2013; in the data active = inhibition above about 9.5%
Target sequence (P19174 whole entry, looked up): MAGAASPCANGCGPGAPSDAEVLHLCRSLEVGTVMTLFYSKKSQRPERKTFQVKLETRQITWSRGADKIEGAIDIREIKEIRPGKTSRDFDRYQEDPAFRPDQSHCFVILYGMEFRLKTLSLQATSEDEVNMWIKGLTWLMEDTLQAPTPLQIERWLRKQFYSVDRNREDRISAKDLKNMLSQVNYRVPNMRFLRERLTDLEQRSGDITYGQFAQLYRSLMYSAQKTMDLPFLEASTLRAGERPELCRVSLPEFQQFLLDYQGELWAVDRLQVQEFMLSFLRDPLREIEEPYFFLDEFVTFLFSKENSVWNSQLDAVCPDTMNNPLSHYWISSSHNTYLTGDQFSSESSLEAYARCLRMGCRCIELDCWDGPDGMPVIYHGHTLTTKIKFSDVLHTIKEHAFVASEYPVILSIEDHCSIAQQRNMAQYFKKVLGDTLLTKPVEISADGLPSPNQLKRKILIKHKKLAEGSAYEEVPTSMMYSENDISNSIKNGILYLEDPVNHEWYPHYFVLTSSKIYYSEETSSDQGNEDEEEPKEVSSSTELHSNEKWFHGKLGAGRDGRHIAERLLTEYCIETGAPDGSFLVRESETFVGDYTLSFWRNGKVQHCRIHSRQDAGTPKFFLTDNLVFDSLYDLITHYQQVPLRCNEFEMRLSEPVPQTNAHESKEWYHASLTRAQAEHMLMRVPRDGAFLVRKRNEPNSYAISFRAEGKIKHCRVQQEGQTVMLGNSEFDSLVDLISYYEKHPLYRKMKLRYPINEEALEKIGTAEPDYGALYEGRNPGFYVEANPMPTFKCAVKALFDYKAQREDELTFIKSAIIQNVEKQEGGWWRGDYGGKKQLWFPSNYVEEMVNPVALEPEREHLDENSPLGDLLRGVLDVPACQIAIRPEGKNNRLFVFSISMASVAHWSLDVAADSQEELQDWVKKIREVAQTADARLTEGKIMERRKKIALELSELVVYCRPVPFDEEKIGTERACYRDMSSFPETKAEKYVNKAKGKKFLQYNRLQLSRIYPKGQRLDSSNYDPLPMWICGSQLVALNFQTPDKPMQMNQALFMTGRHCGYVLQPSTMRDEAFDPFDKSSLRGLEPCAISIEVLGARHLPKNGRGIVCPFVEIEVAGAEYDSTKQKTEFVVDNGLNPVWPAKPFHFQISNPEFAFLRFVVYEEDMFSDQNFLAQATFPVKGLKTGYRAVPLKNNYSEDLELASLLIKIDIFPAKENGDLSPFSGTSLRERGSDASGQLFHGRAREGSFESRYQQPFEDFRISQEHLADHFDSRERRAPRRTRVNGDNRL
TbMetRS confirm – T. brucei MetRS inhibitors, confirmation, biochemical, luminescence. shares compounds with TbMetRS inhib. T. brucei MetRS enzyme, luminescence (ATP depletion). inhibition, % at 11.9 µM. 1,400 tested, 93% active. AID 624412, 2012; in the data active = inhibition above about 7%
Jurkat tox – Jurkat T cell cytotoxicity, cytotoxicity control for T. brucei MetRS inhibitor project, luminescence, high throughput; shares compounds with TbMetRS inhib; Jurkat cells viability, ATP luminescence; inhibition, % at 8.3 µM; 1,400 tested, 12% active; in the data active = inhibition above about 15%
TbMetRS FP orth – T. brucei MetRS inhibitors, orthogonal assay for T. brucei MetRS inhibitor project, biochemical, fluorescence polarization; purified T. brucei MetRS; shares compounds with TbMetRS inhib; 1,400 tested, 44% active; inhibition, % at 11.9 µM; AID 651607, 2012; in the data active = inhibition above about 17%
Numbers stand for hits; – = inactive; · = no result given. Rows were chosen to be rich in hits. Some 1.9% of all compounds tested hit in one or more screens of this group.

SMILES	TbMetRS inhib	PLC-beta3 inh	HGIII-sPLA2 inh	PLCg1 inh	TbMetRS confirm	Jurkat tox	TbMetRS FP orth
O=C(Cn1cc([N+](=O)[O-])ccc1=O)NCc1ccc(Cl)cc1Cl	9.1	–	–	–	26	–	–
CCCCn1c(NS(=O)(=O)c2ccc(C)cc2)c(S(=O)(=O)c2ccccc2)c2nc3ccccc3nc21	8.7	–	–	–	8.9	–	–
Cc1cccc(CC(=O)c2c[nH]c3ccccc23)c1	11.4	–	–	–	21.9	–	–
O=C(NCc1n[nH]c(=S)n1Cc1ccccc1)c1ccc(Cl)cc1Cl	5.8	–	–	–	13	–	–
C[C@H](CO)N1C[C@H](C)[C@@H](CN(C)S(=O)(=O)c2cccs2)Oc2c(NC(=O)Nc3ccccc3)cccc2C1=O	20.2	–	–	–	53.4	–	24.8
Brc1ccc(-c2nnc3sc(CNCc4ccc5c(c4)OCO5)cn23)cc1	33.1	–	–	–	48.4	–	25.4
O=C(CSc1nnc(-c2ccccn2)n1-c1ccccc1)Nc1ccc(OCc2ccccc2)cc1	·	–	–	–	·	·	·
CN(C)C(=O)c1ccccc1Sc1ccc(Cl)cc1Cl	6.0	–	–	–	16.2	–	–
CN(CCc1ccccn1)C(=O)c1cc2ccccn2n1	·	–	–	–	·	·	·
O=C(CN(Cc1ccccc1)C1=NCCS1)c1ccc(Cl)cc1	25	–	–	–	42	–	23
CC(C)CNC1=CC(=O)CC(c2ccco2)C1 (stereo not given)	–	–	–	–	·	·	·
CC(OC(=O)CNC(=O)c1ccc(Cl)c([N+](=O)[O-])c1)C(=O)NC1CCCCC1C (stereo not given)	7.2	–	–	–	26.1	–	–
COCCCOc1cc(NCc2ccccc2)c2ncn(C(C)C)c2c1	–	–	–	–	·	·	·
Cc1noc(C)c1S(=O)(=O)N(C)C[C@H]1Oc2c(NC(=O)Nc3ccccc3)cccc2C(=O)N([C@H](C)CO)C[C@@H]1C	17.0	–	–	–	56.6	–	25.1
O=C(N[C@@H](Cc1c[nH]c2ccccc12)C(=O)O)c1ccc(Cl)cc1	–	–	–	–	·	·	·
C#Cc1ccc([C@@H]2C=C(C(=O)NCc3nc4ccccc4[nH]3)O[C@H](OCC)[C@H]2CCCO)cc1	27.6	–	–	–	51.5	–	32.6
NS(=O)(=O)c1ccc(CCNC(=O)CCCCCn2c(=S)[nH]c3ccc(Br)cc3c2=O)cc1	17.4	–	–	–	21.9	–	–
COc1ccc(OCC(O)CNC(=O)Nc2ccccc2)cc1 (stereo not given)	9.4	–	–	–	21	–	–
O=C(NCC(O)COc1ccc([N+](=O)[O-])cc1)Nc1ccccc1 (stereo not given)	42	–	–	–	62	–	41
O=c1c(Cc2ccc(Cl)cc2Cl)c(O)ccn1Cc1ccc(Cl)cc1	5.9	–	–	–	16.4	–	–
CCn1c(NCc2ccc(N(C)C)cc2)nc2ccccc21	–	–	–	–	·	·	·
CCC[C@@H](/C=C/C(=O)OC(C)(C)C)Sc1ccccc1OC	·	–	–	–	·	·	·
C[C@@H]1COc2cc(Br)ccc2S(=O)(=O)N1Cc1cn(CCC2OCCCO2)nn1	·	–	–	–	·	·	·
N=c1sccn1CC(=O)NCc1ccc(Cl)cc1Cl	29	–	–	–	51	–	–
O=C(Nc1ccc2ncccc2c1)c1cc(-c2ccc(Cl)cc2)nc2ccccc12	·	–	–	–	·	·	·
SMILES	TbMetRS inhib	PLC-beta3 inh	HGIII-sPLA2 inh	PLCg1 inh	TbMetRS confirm	Jurkat tox	TbMetRS FP orth
C=CCN1C(=O)c2n[nH]c(C)c2C1c1ccc(C)cc1 (stereo not given)	·	–	–	–	·	·	·
CCc1nnc(NS(=O)(=O)c2ccc(NS(=O)(=O)c3ccccc3[N+](=O)[O-])cc2)s1	–	–	–	–	·	·	·
O=C(NCC1CCCO1)c1ccc(Oc2ccc([N+](=O)[O-])cc2)cc1 (stereo not given)	–	–	–	–	·	·	·
OC(c1ccccc1)(c1ccccc1)C1CCN(CCCOc2cccc(F)c2)CC1	·	–	–	–	·	·	·
O=C(CSCC(=O)OCn1nnc2ccccc2c1=O)Nc1ccc(Cl)cc1	16.0	–	–	–	14.3	–	–
COc1ccc(-n2cc(CNCCCn3ccnc3)c(-c3cccc(F)c3)n2)cc1	15.9	–	–	–	–	–	–
O=C1COc2ccc(C(=O)CSc3nnc(NCc4ccccc4)s3)cc2N1	8.7	–	–	–	13.1	–	–
COc1ccc2[nH]c(=O)c(CN(CC3CCCO3)C(=O)Nc3ccc(F)cc3)cc2c1 (stereo not given)	–	–	–	–	·	·	·
COc1ccc([N+](=O)[O-])cc1NS(=O)(=O)c1ccccc1	–	–	–	–	·	·	·
O=C(OC12CCCN(C1)/C(=C/c1ccc(Cl)cc1)C2)c1ccc(Cl)cc1 (stereo not given)	·	–	–	–	·	·	·
C[C@H]1COc2cc(N3CCSCC3)ccc2S(=O)(=O)N1C	·	–	–	–	·	·	·
O=C(NNC(=O)c1cc(-c2ccc(Cl)cc2Cl)nc2ccccc12)Nc1ccccc1	39	–	–	–	95	–	80
COc1ccc(NC(=O)COc2cccc(-n3cnnn3)c2)cc1	10.0	–	–	–	19.9	–	–
COc1ccc(S[C@]2(C(=O)N3CCN(C(C)=O)CC3)CC(=O)N(C(=O)c3ccccc3)[C@@H]2c2ccc(OC)cc2)cc1	·	–	–	–	·	·	·
COc1ccc(NC(=O)C(NC(C)=O)C(=O)Nc2ccc(F)cc2)cc1 (stereo not given)	9.6	–	–	–	19	–	–
O=C(Nc1nnc(C2CCCC2)s1)C1CCN(S(=O)(=O)c2ccc(Cl)cc2)CC1	–	–	–	–	·	·	·
CCNC(=O)N1CCN(c2ccc(N3CCN(C(=O)NCC)[C@H](C)C3)c(C)c2)[C@@H](C)C1	·	–	–	–	·	·	·
Cc1ccc2[nH]c(=O)c(CN(CC3CCCO3)C(=S)NCc3ccco3)cc2c1 (stereo not given)	12	–	–	–	23	–	–
NC1=C(Cl)C(=O)c2ccccc2C1=O	–	–	–	–	·	·	·
Cc1cccc(NC(=O)c2ccc(-n3cncn3)c([N+](=O)[O-])c2)c1	20	–	–	–	57	–	29
O=S(=O)(c1ccccc1)N1CCCc2nc(-c3ccc(Br)cc3)ccc21	·	–	–	–	·	·	·
C[C@H](CO)N1C[C@H](C)[C@@H](CN(C)S(=O)(=O)c2ccccc2)Oc2c(NC(=O)Nc3ccccc3)cccc2C1=O	16.0	–	–	–	34.9	–	–
